This is an account of results in ChEMBL document CHEMBL3352243, “Ligand-based virtual screening identifies a family of selective cannabinoid receptor 2 agonists” (Bioorg Med Chem, 2015).

SMILES strings stand for the structures. Values after ≈ are worked out from the molar mass of the structure shown.

For series [1], the target named is T1, Cannabinoid receptor 2 (Homo sapiens, UniProt P34972). As to the kind of experiment: Agonist activity at human CB2R expressed in CHO cells assessed as reduction in forskolin-induced cAMP accumulation by beta-galactosidase based complementation immunoassay. The class given is functional, cell-based. Put shortly: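 hCB2R CHO-K1 cells plated overnight at 37 °C, 5% CO2; anti-cAMP antibody added, then compound (final 0.2% DMSO) with 20 μM forskolin for 30 min at 37 °C. Lysis/substrate 1 h, then EA detection reagent 3 h at room temperature; luminescence read and normalised to forskolin+solvent wells (100%). EC50 by 4-parameter nonlinear fit of pooled 3–4 independent experiments.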
Target sequence in this assay (P34972 whole entry): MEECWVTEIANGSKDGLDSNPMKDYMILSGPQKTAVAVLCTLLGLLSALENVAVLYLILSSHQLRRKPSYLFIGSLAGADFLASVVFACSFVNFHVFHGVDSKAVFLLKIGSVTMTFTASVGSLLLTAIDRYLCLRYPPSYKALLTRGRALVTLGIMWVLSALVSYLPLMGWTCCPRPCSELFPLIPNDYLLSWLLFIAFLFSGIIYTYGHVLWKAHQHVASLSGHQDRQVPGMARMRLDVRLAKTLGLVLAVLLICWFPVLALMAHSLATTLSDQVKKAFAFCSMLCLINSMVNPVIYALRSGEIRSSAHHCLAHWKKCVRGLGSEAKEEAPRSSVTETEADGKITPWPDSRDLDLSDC

For series [2], the target named is T2, Cannabinoid receptor 1 (Homo sapiens, UniProt P21554). As to the kind of experiment: Displacement of [3H]CP55940 from human CB1R expressed in CHO cells. The class given is cell-based. The gist of the method: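 Membranes from CHO cells expressing hCB1R incubated with test compound and [3H]CP 55,940 (0.5 nM) for 2 h at 37 °C. Non-specific binding defined with 10 μM WIN-55212. Bound radioligand measured by scintillation counting. Ki from Cheng–Prusoff using radioligand Kd; run in duplicate.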
T2 sequence (P21554 whole entry): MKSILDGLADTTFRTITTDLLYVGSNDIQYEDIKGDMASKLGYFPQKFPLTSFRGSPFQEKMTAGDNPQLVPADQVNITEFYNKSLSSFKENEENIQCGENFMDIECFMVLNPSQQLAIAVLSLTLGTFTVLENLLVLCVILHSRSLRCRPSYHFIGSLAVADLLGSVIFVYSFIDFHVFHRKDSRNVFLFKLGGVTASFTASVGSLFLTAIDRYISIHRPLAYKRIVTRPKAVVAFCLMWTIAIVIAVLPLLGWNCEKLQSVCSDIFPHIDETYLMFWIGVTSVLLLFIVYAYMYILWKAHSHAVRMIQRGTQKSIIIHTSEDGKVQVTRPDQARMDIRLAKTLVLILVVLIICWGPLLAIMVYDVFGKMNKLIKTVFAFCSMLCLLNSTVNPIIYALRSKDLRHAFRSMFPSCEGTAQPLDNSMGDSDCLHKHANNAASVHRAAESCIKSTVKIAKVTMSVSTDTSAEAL

A further series relates to Liver. The series can be described thus: Half life in mouse liver microsomes in presence of NADPH by LC-MS/MS method. In kind it is ADME. Put shortly: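 Mouse liver microsomes incubated with compound at 37 °C with NADPH. Reactions stopped with methanol containing internal standard, centrifuged, supernatant analysed by LC–MS/MS.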
Series [3] has as its target T1, Cannabinoid receptor 2. The series can be described thus: Displacement of [3H]WIN-55212-2 from human CB2R expressed in CHO cells. The class given is cell-based. Put shortly: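 Membranes from CHO cells expressing hCB2R incubated with test compound and tritiated WIN-55212 (0.8 nM), 2 h, 37 °C. Non-specific binding defined with 5 μM WIN-55212. Scintillation counting of bound ligand; Ki via Cheng–Prusoff with radioligand Kd; duplicate.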
Target sequence in this assay (P34972 whole entry): as the sequence (P34972 whole entry) above

The nature of series [4]: Aqueous kinetic solubility of the compound at pH 7 at 37 degC by turbidimetric assay. In kind it is physicochemical. The following applies: read-out: Kinetic_solubility. Put shortly: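 Turbidimetric method: DMSO dilutions added to phosphate-buffered saline pH 7.4 at final 1, 3, 10, 30, 100 μM (1% DMSO), 7 replicates per concentration. Incubated 2 h at 37 °C, then absorbance read at 620 nm. Value is the mid-point of the precipitation range between upper and lower solubility limits.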

In series [5] the target is T2, Cannabinoid receptor 1. As to the kind of experiment: Agonist activity at human CB1R expressed in CHO cells assessed as reduction in forskolin-induced cAMP accumulation by beta-galactosidase based complementation immunoassay. In kind it is functional, cell-based. Put shortly: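 CHO-K1 cells expressing hCB1R, 15,000 per well, incubated overnight at 37 °C, 5% CO2, then given anti-cAMP antibody. Compounds were added with 20 μM forskolin (final DMSO 0.2%) for 30 min at 37 °C. Lysis/substrate step 1 h and EA detection 3 h, both at rt in the dark, then luminescence read.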

The target in series [6] is T1, Cannabinoid receptor 2. As to the kind of experiment: Agonist activity at human CB2R expressed in CHO cells assessed as reduction in forskolin-induced cAMP accumulation at 1 uM by beta-galactosidase based complementation immunoassay. Also on record: reference not given here.
Target sequence in this assay (P34972 whole entry, looked up): as the sequence (P34972 whole entry) above
Series [7] concerns the target T1, Cannabinoid receptor 2. The series can be described thus: Agonist activity at human CB2R expressed in CHO cells assessed as reduction in forskolin-induced cAMP accumulation at 3 uM by beta-galactosidase based complementation immunoassay. The class given is functional, cell-based. Also on record: reference not given here. Put shortly: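 CHO-K1 cells expressing hCB2R, 15,000 per well, incubated overnight at 37 °C, 5% CO2, then anti-cAMP antibody added. Test agent at single concentration with 20 μM forskolin (0.2% DMSO final), 30 min at 37 °C. Lysis/substrate 1 h, then EA reagent 3 h, both at rt in the dark; luminescence read and expressed as % of forskolin+solvent control wells.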
Target sequence in this assay (P34972 whole entry): as above

For `N#Cc1ccccc1CSc1nnc2c(n1)[nH]c1ccccc12`, the results for the EC50 on Cannabinoid receptor 2 [1] and on Cannabinoid receptor 1 [5] were 112 nM and more than 30000 nM, respectively. In addition, the Ki at Cannabinoid receptor 1 [2] is more than 60000 nM; at Cannabinoid receptor 2 [3], 355 nM. In addition, the t1/2 in the series with Liver worked out at 46 min. In addition, in series [4], the solubility kinetic stood at 3.75 µM (≈ 1.19 µg/mL).
Consider `COC(=O)CCCC(=O)n1c2ccccc2c2nnc(SCc3ccccc3C#N)nc21`, for which the 50% effective concentration (EC50) on Cannabinoid receptor 2 [1] turned out to be 42 nM. Besides, the solubility kinetic in series [4] came to 3.75 µM (≈ 1.67 µg/mL).
In the case of `N#Cc1ccccc1CSc1nnc2c3ccccc3n(C(=O)N3CCOCC3)c2n1`, the EC50 on Cannabinoid receptor 2 [1] came out at 92 nM. Further, in series [4], the solubility kinetic turned out to be 10.5 µM (≈ 4.52 µg/mL).
As for `N#Cc1ccccc1CSc1nnc2c3ccccc3n(C(=O)c3ccccc3)c2n1`, the EC50 at Cannabinoid receptor 2 [1] worked out at 113 nM. Besides, the Ki at Cannabinoid receptor 1 [2] was more than 10000 nM; at Cannabinoid receptor 2 [3] it was 300 nM. Moreover, the solubility kinetic in series [4] came out at 2 µM (≈ 0.843 µg/mL).
For the molecule `N#Cc1ccccc1CSc1nnc2c3ccccc3n(C(=O)c3ccno3)c2n1`, the EC50 at Cannabinoid receptor 2 [1] amounted to 19 nM. Also, the Ki at Cannabinoid receptor 1 [2] is more than 60000 nM; at Cannabinoid receptor 2 [3], 450 nM. Further, in series [4], the solubility kinetic was determined as 6.5 µM (≈ 2.68 µg/mL).
In the case of `COC(=O)CCC(=O)n1c2ccccc2c2nnc(SCc3ccccc3C#N)nc21`, on Cannabinoid receptor 2 [1], the EC50 stood at 48 nM. The Ki is more than 60000 nM at Cannabinoid receptor 1 [2] and 360 nM on Cannabinoid receptor 2 [3]. Besides, the solubility kinetic in series [4] was 3.75 µM (≈ 1.62 µg/mL).
For the molecule `CCCCSc1nnc2c(n1)[nH]c1ccccc12`, the Activity was determined as 52.1% at Cannabinoid receptor 2 [6] and 57.2% on Cannabinoid receptor 2 [7]. Besides, the 50% effective concentration (EC50) at Cannabinoid receptor 2 [1] came out at 296 nM. For the same molecule, in series [4], the solubility kinetic is 2 µM (≈ 0.517 µg/mL).
As for `O=[N+]([O-])c1ccccc1CSc1nnc2c(n1)[nH]c1ccccc12`, the EC50 was 33 nM at Cannabinoid receptor 2 [1] and more than 30000 nM at Cannabinoid receptor 1 [5]. Besides, the values for the Ki on Cannabinoid receptor 1 [2] and on Cannabinoid receptor 2 [3] were more than 60000 nM and 155 nM, respectively. The t1/2 in the series on Liver turned out to be 43 min.
